Laboratory results published in ChEMBL document CHEMBL1131628 (J Med Chem, 1998).

Tests used:
[1] = Pharmacokinetic profile AUC was evaluated in rats; type: ADME, organism-based; set-up: concentration or dose not given beside the values; conditions: rat, in vivo
Procedure, shortened: (§1)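 Male Sprague-Dawley rats, n = 4 per group, 10 mg/kg iv (jugular slow bolus) or oral gavage, 10 mg/mL in ethanol–propylene glycol–D5W (20:30:50) with 1 equiv NaOH. Tail-vein plasma taken 0.1 (iv only) to 12 h, assayed by HPLC after extraction. AUC by trapezoidal rule extrapolated to infinity; T1/2 from terminal rate constant; F as oral/iv AUC.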

[2] = Bioavailability in rat; type: ADME, organism-based; conditions: in vivo; procedure, shortened: as §1
[3] = Pharmacokinetic profile Cmax was evaluated in rats; type: ADME, organism-based; conditions: rat, in vivo; procedure, shortened: as §1
[4] = Pharmacokinetic profile-half life was evaluated in rats upon intravenous administration; type: ADME, organism-based; conditions: rat, in vivo; procedure, shortened: as §1
[5] = Pharmacokinetic profile-half life was evaluated in rats upon oral administration; type: ADME, organism-based; conditions: rat, in vivo; procedure, shortened: as §1
[6] = biological target: T1, Endothelin receptor type B (Homo sapiens, UniProt P24530); experiment: Tested for binding affinity for human Endothelin B receptor by measuring its ability to displace [125I]ET-3 from chinese hamster ovary cells(CHO); type: cell-based
T1 sequence (P24530 whole entry): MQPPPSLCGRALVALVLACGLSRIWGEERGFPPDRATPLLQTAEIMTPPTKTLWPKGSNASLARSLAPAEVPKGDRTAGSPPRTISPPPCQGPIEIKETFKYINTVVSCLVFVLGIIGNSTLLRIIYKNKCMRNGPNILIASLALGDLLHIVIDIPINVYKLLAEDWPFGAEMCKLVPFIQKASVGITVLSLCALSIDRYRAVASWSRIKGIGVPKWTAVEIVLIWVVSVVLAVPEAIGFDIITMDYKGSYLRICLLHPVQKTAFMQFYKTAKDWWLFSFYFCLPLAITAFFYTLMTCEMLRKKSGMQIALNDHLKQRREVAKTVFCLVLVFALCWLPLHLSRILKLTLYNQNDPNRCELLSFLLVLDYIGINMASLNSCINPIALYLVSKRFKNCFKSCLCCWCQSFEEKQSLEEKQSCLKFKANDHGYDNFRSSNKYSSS

Endothelin-1 receptor [7] = biological target: T2, Endothelin-1 receptor (Rattus norvegicus, UniProt P26684); experiment: Binding affinity for endothelin A receptor by measuring its ability to displace [125I]ET1 from prolactin secreting rat pituitary cells(MMQ); type: cell-based, Pituitary gland cell
T2 sequence (P26684 whole entry): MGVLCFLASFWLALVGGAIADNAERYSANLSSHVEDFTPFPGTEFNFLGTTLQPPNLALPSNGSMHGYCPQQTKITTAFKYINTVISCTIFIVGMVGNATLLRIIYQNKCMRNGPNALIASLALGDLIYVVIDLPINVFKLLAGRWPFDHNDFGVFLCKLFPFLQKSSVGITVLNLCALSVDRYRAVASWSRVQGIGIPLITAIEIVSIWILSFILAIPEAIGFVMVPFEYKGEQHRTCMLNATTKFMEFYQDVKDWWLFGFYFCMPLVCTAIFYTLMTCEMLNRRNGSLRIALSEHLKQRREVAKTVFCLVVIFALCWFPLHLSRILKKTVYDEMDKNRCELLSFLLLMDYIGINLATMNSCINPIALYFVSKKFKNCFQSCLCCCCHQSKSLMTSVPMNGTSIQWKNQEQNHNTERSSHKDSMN

Endothelin-1 receptor [8] = biological target: T3, Endothelin-1 receptor (Homo sapiens, UniProt P25101); experiment: Tested for binding affinity for human Endothelin A receptor by measuring its ability to displace [125I]ET1 from chinese hamster ovary cells(CHO); type: cell-based
T3 sequence (P25101 whole entry): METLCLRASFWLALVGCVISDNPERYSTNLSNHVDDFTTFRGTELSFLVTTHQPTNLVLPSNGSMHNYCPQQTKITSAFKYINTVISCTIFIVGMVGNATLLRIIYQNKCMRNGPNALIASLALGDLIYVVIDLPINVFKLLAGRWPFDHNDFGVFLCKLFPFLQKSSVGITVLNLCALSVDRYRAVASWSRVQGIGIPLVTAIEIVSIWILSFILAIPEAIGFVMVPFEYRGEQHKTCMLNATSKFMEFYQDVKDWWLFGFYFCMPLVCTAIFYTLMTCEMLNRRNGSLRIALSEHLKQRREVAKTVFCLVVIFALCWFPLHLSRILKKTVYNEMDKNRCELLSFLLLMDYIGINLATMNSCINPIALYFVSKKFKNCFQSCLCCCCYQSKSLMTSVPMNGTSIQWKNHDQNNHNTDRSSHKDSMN

Compound	IC50 (Endothelin-1 receptor [7])	further results
CCCCN(CCCC)C(=O)CN1C[C@H](c2ccc3c(c2)OCO3)[C@@H](C(=O)O)[C@@H]1CC(C)(C)CCC	1.3 nM	AUC [1]: 7060 ng·h/mL; bioavailability [2]: 76.8%; Cmax [3]: 1480 ng/mL; half-life [4]: 2.45 h; half-life [5]: 3.85 h; IC50 [6]: 2800 nM; IC50 (Endothelin-1 receptor [8]): 0.29 nM
CCCCN(CCCC)C(=O)CN1C[C@H](c2ccc3c(c2)OCO3)[C@@H](C(=O)O)[C@@H]1CCC1SCCS1	4.5 nM	
C/C=C(\C)CC[C@H]1[C@H](C(=O)O)[C@@H](c2ccc3c(c2)OCO3)CN1CC(=O)N(CCCC)CCCC	3.3 nM	
CCCCN(CCCC)C(=O)CN1C[C@H](c2ccc3c(c2)OCO3)[C@@H](C(=O)O)[C@@H]1CCC1OCCCO1	3.3 nM	
CCCOc1ccc2c(c1)[C@@H](c1ccc(OC)cc1OCCO)[C@H](C(=O)O)[C@H]2c1ccc2c(c1)OCO2		bioavailability [2]: 66%; half-life [4]: 3.3 h
CCCCN(CCCC)C(=O)CN1C[C@H](c2ccc3c(c2)OCO3)[C@@H](C(=O)O)[C@@H]1CC(CCC)CCC	6 nM	
C=CCCC[C@H]1[C@H](C(=O)O)[C@@H](c2ccc3c(c2)OCO3)CN1CC(=O)N(CCCC)CCCC	9.9 nM	
CCCCN(CCCC)C(=O)CN1C[C@H](c2ccc3c(c2)OCO3)[C@@H](C(=O)O)[C@@H]1CCC1OC(C)C(C)O1 (some centres undefined)	13 nM	
CCCCN(CCCC)C(=O)CN1C[C@H](c2ccc3c(c2)OCO3)[C@@H](C(=O)O)[C@@H]1CCCCC(F)(F)F	4 nM	
C/C=C\C(C)(C)C[C@H]1[C@H](C(=O)O)[C@@H](c2cc(OC)c3c(c2)OCO3)CN1CC(=O)N(CCCC)CCCC	0.41 nM	AUC [1]: 2090 ng·h/mL; bioavailability [2]: 27.8%; Cmax [3]: 660 ng/mL; half-life [4]: 1.5 h; half-life [5]: 3.94 h; IC50 [6]: 39700 nM; IC50 (Endothelin-1 receptor [8]): 0.29 nM
CCCCN(CCCC)C(=O)CN1C[C@H](c2ccc3c(c2)OCO3)[C@@H](C(=O)O)[C@@H]1CCC1CCCO1 (some centres undefined)	12 nM	
CCCCN(CCCC)C(=O)CN1C[C@H](c2ccc3c(c2)OCO3)[C@@H](C(=O)O)[C@@H]1CCC1CCOCC1	10 nM	
CCCCN(CCCC)C(=O)CN1C[C@H](c2ccc3c(c2)OCO3)[C@@H](C(=O)O)[C@@H]1CCc1ncco1	2.4 nM	
CCCCN(CCCC)C(=O)CN1C[C@H](c2cc(OC)c3c(c2)OCO3)[C@@H](C(=O)O)[C@@H]1CC(C)(C)CCC [ABT-546]	0.56 nM	AUC [1]: 3270 ng·h/mL; bioavailability [2]: 47.7%; Cmax [3]: 1690 ng/mL; half-life [4]: 1.6 h; half-life [5]: 2.5 h
CCCCN(CCCC)C(=O)CN1C[C@H](c2ccc3c(c2)OCO3)[C@@H](C(=O)O)[C@@H]1CCc1ccoc1	2.2 nM	
CCCCN(CCCC)C(=O)CN1C[C@H](c2ccc3c(c2)OCO3)[C@@H](C(=O)O)[C@@H]1CCn1cccn1	0.51 nM	IC50 [6]: 42000 nM; IC50 (Endothelin-1 receptor [8]): 1.06 nM
CCCCN(CCCC)C(=O)CN1C[C@H](c2ccc3c(c2)OCO3)[C@@H](C(=O)O)[C@@H]1CCC1OCCO1	2.3 nM	
CCCCN(CCCC)C(=O)CN1C[C@H](c2ccc3c(c2)OCO3)[C@@H](C(=O)O)[C@@H]1CCCC1OCCO1	7 nM	
CCCCC[C@H]1[C@H](C(=O)O)[C@@H](c2ccc3c(c2)OCO3)CN1CC(=O)N(CCCC)CCCC	2.5 nM	
CCCCN(CCCC)C(=O)CN1C[C@H](c2ccc3c(c2)OCO3)[C@@H](C(=O)O)[C@@H]1CCN1CCCC1=O	0.42 nM	AUC [1]: 9 ng·h/mL; bioavailability [2]: 0.3%; Cmax [3]: 16 ng/mL; half-life [4]: 1.4 h; IC50 [6]: 18000 nM; IC50 (Endothelin-1 receptor [8]): 0.17 nM

Compound	IC50 (Endothelin-1 receptor [7])	further results
CCCCN(CCCC)C(=O)CN1C[C@H](c2ccc3c(c2)OCO3)[C@@H](C(=O)O)[C@@H]1CCC(C)CC (some centres undefined)	16 nM	
C/C=C/CC[C@H]1[C@H](C(=O)O)[C@@H](c2ccc3c(c2)OCO3)CN1CC(=O)N(CCCC)CCCC	4.8 nM	
CCCCN(CCCC)C(=O)CN1C[C@H](c2ccc3c(c2)OCO3)[C@@H](C(=O)O)[C@@H]1CCC=C(C)C	1.3 nM	
CCCCN(CCCC)C(=O)CN1C[C@H](c2ccc3c(c2)OCO3)[C@@H](C(=O)O)[C@@H]1CC(C)(C)C=C(C)C	2.7 nM	
CCCCN(CCCC)C(=O)CN1C[C@H](c2ccc3c(c2)OCO3)[C@@H](C(=O)O)[C@@H]1CCC1CCCCO1 (some centres undefined)	1.8 nM	
CCCCN(CCCC)C(=O)CN1C[C@H](c2ccc3c(c2)OCO3)[C@@H](C(=O)O)[C@@H]1CCc1ccco1	2.7 nM	
C/C=C\CC[C@H]1[C@H](C(=O)O)[C@@H](c2ccc3c(c2)OCO3)CN1CC(=O)N(CCCC)CCCC	0.78 nM	
C/C=C\C(C)(C)C[C@H]1[C@H](C(=O)O)[C@@H](c2ccc3c(c2)OCO3)CN1CC(=O)N(CCCC)CCCC		AUC [1]: 2620 ng·h/mL; bioavailability [2]: 32.2%; Cmax [3]: 1490 ng/mL; half-life [4]: 1.6 h; half-life [5]: 3.58 h; IC50 [6]: 92700 nM; IC50 (Endothelin-1 receptor [8]): 1 nM
CCCCN(CCCC)C(=O)CN1C[C@H](c2ccc3c(c2)OCO3)[C@@H](C(=O)O)[C@@H]1CCC=C1CC1	0.64 nM	
CCCCN(CCCC)C(=O)CN1C[C@H](c2ccc3c(c2)OCO3)[C@@H](C(=O)O)[C@@H]1CCC(CC)CC	22 nM	
CCCCN(CCCC)C(=O)CN1C[C@H](c2ccc3c(c2)OCO3)[C@@H](C(=O)O)[C@@H]1CCN1C(=O)CCC1=O	5 nM	
CCCCN(CCCC)C(=O)CN1C[C@H](c2ccc3c(c2)OCO3)[C@@H](C(=O)O)[C@@H]1CCc1nc(C)c(C)o1	1.05 nM	
CCCCN(CCCC)C(=O)CN1C[C@H](c2ccc3c(c2)OCO3)[C@@H](C(=O)O)[C@@H]1CC(C)(C)C1OCCO1	1.4 nM	
CCCCN(CCCC)C(=O)CN1C[C@H](c2ccc3c(c2)OCO3)[C@@H](C(=O)O)[C@@H]1CCN1CCCCC1=O	2 nM	
CCCCN(CCCC)C(=O)CN1C[C@H](c2ccc3c(c2)OCO3)[C@@H](C(=O)O)[C@@H]1CCc1cccn1C	2.5 nM	
CCCCN(CCCC)C(=O)CN1C[C@H](c2ccc3c(c2)OCO3)[C@@H](C(=O)O)[C@@H]1CC(C)CCC (some centres undefined)	3 nM	
C=C(C)CCC[C@H]1[C@H](C(=O)O)[C@@H](c2ccc3c(c2)OCO3)CN1CC(=O)N(CCCC)CCCC	5.2 nM	
CCCCN(CCCC)C(=O)CN1C[C@H](c2ccc3c(c2)OCO3)[C@@H](C(=O)O)[C@@H]1CCn1ccccc1=O	2.2 nM	
CCCCN(CCCC)C(=O)CN1C[C@H](c2ccc3c(c2)OCO3)[C@@H](C(=O)O)[C@@H]1CC/C=C(/C)CC	0.86 nM	
CCCCN(CCCC)C(=O)CN1C[C@H](c2ccc3c(c2)OCO3)[C@@H](C(=O)O)[C@@H]1CCCC(C)C	2.5 nM	
